Experimental data from article PMC11375963 (RSC Advances, 2024).

Assays:
[1] = Cytotoxicity; assay type: cell-based; conditions: mouse, BV2 microglial cells
In short: (§1)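 Mouse BV2 microglia in DMEM with 10% FBS and 1% penicillin–streptomycin, 37 °C, 5% CO2. Seeded at 2 × 10^4 cells/well for 24 h, then exposed to test compound (0, 5, 10, 20, 40, 80 μM) for 24 h. MTT at 500 μg mL−1 for 3 h, formazan dissolved in DMSO, A570. Mean ± SD (n = 3); one-way ANOVA with Dunnett versus vehicle.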

[2] = system: TNF-α; assay: TNF-α release; assay type: cell-based; conditions: LPS-induced BV2 cells, pretreatment, concentration-dependent manner (Fig. 4 and 5)
[3] = system: IL-6; assay: IL-6 release; assay type: cell-based; conditions: LPS-induced BV2 cells, pretreatment, concentration-dependent manner (Fig. 4 and 5)
[4] = system: MCP-1; assay: MCP-1 release; assay type: cell-based; conditions: LPS-induced BV2 cells, pretreatment, concentration-dependent manner (Fig. 4 and 5)
[5] = system: NF-κB (p65); assay: Western blot of LPS-induced NF-κB; assay type: cell-based; conditions: pretreated 1 hour with the highest safety dose, LPS for 1 hour (Fig. 6)
In short: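 BV2 cells (2 × 10^6 per 6 cm dish) got the highest non-cytotoxic test-compound concentration for 1 h, then LPS for 1 h. Lysates were centrifuged (4 °C, 12 000 rpm, 10 min), Bradford-quantified, 40 μg run on 10% SDS–PAGE and semi-dry blotted to nitrocellulose. P-p65, p65 (1:1000) and β-actin (1:2000) were detected by HRP anti-rabbit and ECL, then densitometry; one-way ANOVA/Bonferroni versus LPS.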

[6] = system: BV2 microglial cells; assay: Cytotoxicity; assay type: cell-based; conditions: 24 hours, MTT, mean ± SD (n = 3)
In short: as §1

[7] = system: LPS-induced RAW264.7 cells; conditions: cited from earlier work

Molecule	viability at 24 h, 5 µM [1]	viability at 24 h, 10 µM [1]	viability at 24 h, 20 µM [1]	viability at 24 h, 40 µM [1]	viability at 24 h, 80 µM [1]	Effect on release of TNF-α [2]	Effect on release of IL-6 [3]	Effect on release of MCP-1 [4]	Effect on LPS-induced NF-κB (p65) phosphorylation (P-p65-NF-κB/p65-NF-κB ratio) [5]	Percentage viability (%) ([6]; 5 μM)	Percentage viability (%) ([6]; 10 μM)	Percentage viability (%) ([6]; 20 μM)	Percentage viability (%) ([6]; 40 μM)	Percentage viability (%) ([6]; 80 μM)	Anti-inflammatory activity [7]
O=C(O)c1ccc(O)cc1 [Compound 10, p-hydroxybenzoic acid]	101 ± 2.85%	96.6 ± 1.58%	104 ± 7.79%	95.8 ± 4.1%	85.1 ± 9.87%	–	–	–	–	–	–	–	–	–	–
COc1cc2ccc3cccc(O)c3c2c(OC)c1O [Compound 9, bulbophyllanthrin]	102 ± 2.99%	101 ± 4.09%	105 ± 3.47%	105 ± 5.59%	112 ± 5.8%	–	–	–	–	–	–	–	–	–	–
O=C(O)c1ccc(CO)cc1 [Compound 15, 4-hydroxymethyl benzoic acid]	103 ± 1.97%	105 ± 3.91%	111 ± 2.26%	108 ± 2.12%	104 ± 3.05%	–	–	–	–	–	–	–	–	–	–
COc1cc(O)c(Cc2ccc(O)cc2)c2c1-c1ccc(O)cc1CC2 [Compound 14, 1-(4-hydroxylbenzyl)-4-methoxy 9,10-dihydrophenanthrene 2,7-diol]	108 ± 3.2%	97.9 ± 8.91%	91.9 ± 1.47%	65.9 ± 4.08%	26.7 ± 14.7%	significantly reduced	significantly reduced	significantly reduced	–	–	–	–	–	–	–
O=Cc1ccc(O)cc1 [Compound 5, p-hydroxybenzaldehyde]	105 ± 1.81%	104 ± 7.68%	101 ± 7.37%	101 ± 14.9%	94.5 ± 21.6%	–	–	–	–	–	–	–	–	–	–
COc1ccc2c(c1O)CCc1cc(O)cc(OC)c1-2 [Compound 4, 9,10-dihydro-2,5-dimethoxy-1,7-phenanthrenediol]	102 ± 3.53%	99.3 ± 5.77%	101 ± 2.3%	95.3 ± 3.88%	49.1 ± 24.6%	–	–	–	–	–	–	–	–	–	–
COc1cc(/C=C/C(=O)NCCc2ccc(O)cc2)ccc1O [Compound 17, N-trans-feruloyl tyramine]	107 ± 6.44%	97.3 ± 7.01%	101 ± 8.73%	101 ± 5.33%	84.9 ± 5.53%	–	–	–	–	–	–	–	–	–	–
COC1=CC(=O)c2ccc3cc(OC)c(OC)c(OC)c3c2C1=O [Compound 3, 3,5,6,7-tetramethoxy-1,4-phenanthrenequinone]	99.9 ± 1.96%	95.6 ± 7.44%	94.9 ± 3.76%	88.8 ± 6.76%	55.1 ± 26.4%	significantly reduced	significantly reduced	significantly reduced	significantly suppressed	–	–	–	–	–	–
COc1cc(O)cc2c1-c1c(O)cccc1CC2 [Compound 7, hircinol]	105 ± 4.37%	108 ± 3.16%	112 ± 2.51%	111 ± 1.88%	104 ± 9.12%	–	–	–	–	–	–	–	–	–	–
COc1cc2c(ccc3cc(OC)c(O)c(OC)c32)cc1O [Compound 8, 3,7-dihydroxy-2,4,6-trimethoxyphenanthrene]	106.3 ± 0.36%	100 ± 6.16%	108.2 ± 0.53%	113 ± 1.57%	94.4 ± 21.2%	–	–	–	–	–	–	–	–	–	–
COC1=CC(=O)c2c(ccc3cc(OC)c(OC)c(OC)c23)C1=O [Compound 1, 2,5,6,7-tetramethoxy-1,4-phenanthrenequinone]	101 ± 3.33%	101.5 ± 0.67%	105 ± 7.09%	102 ± 8.6%	73.7 ± 18.5%	significantly reduced	significantly reduced	significantly reduced	–	–	–	–	–	–	–
coelonin [Compound 6]	–	–	–	–	–	significantly reduced	significantly reduced	significantly reduced	–	106.33 ± 4.65%	108.08 ± 5.54%	105.55 ± 7.76%	76.69 ± 2.86 %	44.78 ± 13.23 %	anti-inflammatory activity
COc1cc(C(=O)O)ccc1O [Compound 11, vanillic acid]	102.9 ± 0.86%	99.7 ± 1.55%	98.77 ± 0.86%	94.8 ± 2.82%	86.4 ± 4.09%	–	–	–	–	–	–	–	–	–	–
